What is called Ki is a measure of affinity in units of concentration, obtained from inhibition or displacement. What is called inhibition is the change of the read-out against control, counted positive when it falls. What is called IC50 is the concentration at which inhibition is half-maximal.

Results on 45 molecules are retold here after ChEMBL document CHEMBL1275402, “Virtual screening to identify novel antagonists for the G protein-coupled NK3 receptor” (J Med Chem, 2010).

Experiment [1] has as its target T1, Neuromedin-K receptor (Homo sapiens, UniProt P29371).
T1 sequence (P29371 whole entry): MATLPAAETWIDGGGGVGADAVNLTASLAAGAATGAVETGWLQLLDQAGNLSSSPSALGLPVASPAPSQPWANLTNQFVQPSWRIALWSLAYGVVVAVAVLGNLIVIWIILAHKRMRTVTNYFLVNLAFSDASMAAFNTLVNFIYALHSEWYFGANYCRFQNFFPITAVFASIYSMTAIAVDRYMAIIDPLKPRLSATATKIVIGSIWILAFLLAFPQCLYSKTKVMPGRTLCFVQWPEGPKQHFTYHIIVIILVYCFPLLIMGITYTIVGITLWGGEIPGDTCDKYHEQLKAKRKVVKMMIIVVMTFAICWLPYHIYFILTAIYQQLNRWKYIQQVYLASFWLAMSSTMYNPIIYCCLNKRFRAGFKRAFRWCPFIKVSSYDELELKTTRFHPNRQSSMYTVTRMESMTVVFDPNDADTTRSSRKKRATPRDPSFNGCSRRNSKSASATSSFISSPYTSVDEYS
Briefly: biochemical.

Experiment [2] concerns the target T2, Neuromedin-K receptor (Homo sapiens) (UniProt P29371).
T2 sequence (whole entry): T1 sequence (P29371 whole entry)
Briefly: Antagonist activity against human NK3 receptor expressed in CHO cells assessed as inhibition of senktide-induced increase of intracellular calcium level at 50 uM after 10 mins by fluorescent plate-reader analysis relative to control. Format: functional, cell-based. In short, it runs like this: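 hNK3R-expressing CHO cells were preincubated 10 min with test compound at 50 μM. The calcium response to 200 nM senktide was then measured and expressed as percent inhibition versus the senktide response without antagonist.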
(In general: Calcium flux is commonly read through the fluorescence of an indicator in the cells.)

Experiment [3] concerns the target T1, Neuromedin-K receptor. In words: Antagonist activity against human NK3 receptor expressed in HEK293 cells assessed as inhibition of MePhe7-NKB-induced increase of intracellular calcium level by fluorescent plate-reader analysis. Format: functional, cell-based. As to conditions: in the assay text read “CHO cells” for “HEK293 cells”. An outline of the steps:
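Calcium responses to 50 nM MePhe7-NKB were measured across increasing antagonist concentrations, and IC50 was derived from the concentration-response curve.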

For experiment [4], the target named is T1, Neuromedin-K receptor. Briefly: Antagonist activity against human NK3 receptor expressed in CHO cells assessed as inhibition of senktide-induced increase of intracellular calcium level after 10 mins by fluorescent plate-reader analysis relative to control.
The target in experiment [5] is T2, Neuromedin-K receptor (Homo sapiens). To be noted: CHO.

As to `Nc1c(-c2cccc(F)c2)nc2ccccc2c1C(=O)NC(c1cccc(F)c1)C1CC1` (configuration not stated), the Ki at Neuromedin-K receptor [1] was 6.31 nM. In other words, the single-digit nanomolar range.
Turning to `Cc1ccc(CNC(=O)c2cc(-c3ccccc3)nc3ccccc23)cc1`, the inhibition in experiment [2] turned out to be 21%.
On to `CCCN1N=C(C(=O)NC(C)c2ccccc2)C2CN(CC)CCC21` (configuration not stated), for which the inhibition in experiment [2] was determined as 6%.
As for `CCC(NC(=O)c1cc(-c2ccccc2)nc2ccccc12)c1ccccn1` (configuration not stated), the inhibition in experiment [2] is 82%. Also, the IC50 turned out to be 1400 nM at Neuromedin-K receptor [3], 5.2 nM against Neuromedin-K receptor [1] and 900 nM at Neuromedin-K receptor [4].
Take `CC(C)C(NC(=O)c1cc(-c2ccccc2)nc2ccccc12)c1ccccc1` (configuration not stated): the Ki at Neuromedin-K receptor [1] is 79.4 nM.
On to `c1ccc(CNc2nccc3[nH]c(-c4ccccc4)nc23)cc1`, for which, in experiment [2], the inhibition came to 42%.
As for `CN(C)C(=O)C(NC(=O)c1cc(-c2ccccc2)nc2ccccc12)c1ccccc1` (configuration not stated), the Ki at Neuromedin-K receptor [1] was 501 nM.
Turning to `NC(=O)C(NC(=O)c1cc(-c2ccccc2)nc2ccccc12)c1ccccc1` (configuration not stated), affinity on Neuromedin-K receptor [1] was put at a Ki of 1000 nM.
`COc1ccc(-c2cc(C(=O)NC(C)c3ccccn3)c3ccccc3n2)cc1OC` (configuration not stated): in experiment [2], the inhibition was found to be 16%.
At Neuromedin-K receptor [1], `O=C(NC(c1ccccc1)C(F)(F)F)c1cc(-c2ccccc2)nc2ccccc12` (configuration not stated) gave a Ki of 501 nM.
Take `Cc1ccc(-c2cc(C(=O)NC(C)c3ccccc3)c3ccccc3n2)c(C)c1` (configuration not stated): the inhibition in experiment [2] was 18%.
Consider `O=C(NCCc1ccccc1)c1cc(-c2ccccc2)nc2ccccc12`, for which the inhibition in experiment [2] is 54%.
Consider `O=C(NC(CCO)c1ccccc1)c1cc(-c2ccccc2)nc2ccccc12` (configuration not stated), for which, on Neuromedin-K receptor [1], the affinity, expressed as Ki, was 398 nM.
Molecule `CC(=O)N(C)C1(c2ccccc2)CCN(CCC[C@]2(c3ccc(Cl)c(Cl)c3)CCCN(C(=O)c3ccccc3)C2)CC1` returned a Ks in experiment [5] of 1 nM.
As for `O=C(NCc1ccc(Cl)cc1)c1cc(-c2ccccc2Cl)nc2ccccc12`, in experiment [2], the inhibition was 14%.
In turn, `O=C(NC(Cc1ccccc1)c1ccccc1)c1cc(-c2ccccc2)nc2ccccc12` (configuration not stated) gave a Ki on Neuromedin-K receptor [1] of 3160 nM.
With `CNC(=O)C(NC(=O)c1cc(-c2ccccc2)nc2ccccc12)c1ccccc1` (configuration not stated), at Neuromedin-K receptor [1], the Ki is 501 nM. This Ki lies about 6.3-fold lower than the previous one.
With `CCCc1c(-c2ccccc2)nc2ccccc2c1C(=O)NC(CC)c1ccccc1` (configuration not stated), the inhibition constant (Ki) at Neuromedin-K receptor [1] was 12.6 nM. This Ki lies about 40-fold lower than the previous one.
Regarding `O=C(NCc1ccccc1)c1cc(-c2ccccc2)nc2ccccc12`, the inhibition in experiment [2] stood at 30%.
Consider `Cc1ccc(-c2cc(C(=O)NCCc3ccccc3)c3ccccc3n2)cc1`, for which the inhibition in experiment [2] was 17%.
With `O=C(NCc1ccccn1)c1cc(-c2ccccc2)nc2ccccc12`, in experiment [2], the inhibition was found to be 17%.
Regarding `Nc1c(-c2ccccc2)nc2ccccc2c1C(=O)NC(c1ccccc1F)C1CC1` (configuration not stated), the Ki on Neuromedin-K receptor [1] was 5.01 nM.
Molecule `CCC(NC(=O)c1c(N)c(-c2ccc(F)cc2)nc2ccccc12)c1ccccc1` (configuration not stated) gave a Ki at Neuromedin-K receptor [1] of 7.94 nM.
On the same count and under the same terms, in the case of `CC(=O)C(NC(=O)c1cc(-c2ccccc2)nc2ccccc12)c1ccccc1` (configuration not stated) it was 25.1 nM.
Regarding `O=C(NCc1ccc(Cl)cc1)c1cc(-c2ccc(Cl)cc2)nc2ccccc12`, the inhibition in experiment [2] worked out at 13%.
Molecule `CCCCC(NC(=O)c1cc(-c2ccccc2)cc2ccccc12)c1ccccc1` (configuration not stated) had a Ki on Neuromedin-K receptor [1] of 158 nM.
At Neuromedin-K receptor [1], `CCC(NC(=O)c1c(OC)c(-c2ccccc2)nc2ccccc12)c1ccccc1` (configuration not stated) showed a Ki of 6.31 nM.
As for `Cc1ccc(-c2cc(C(=O)NCc3ccc(F)cc3)c3ccccc3n2)cc1`, the inhibition in experiment [2] worked out at 7%.
`Nc1c(-c2cccc(F)c2)nc2ccccc2c1C(=O)NC(c1ccccc1)C1CC1` (configuration not stated) showed a Ki at Neuromedin-K receptor [1] of 10 nM.
Regarding `COc1cccc(-c2nc3c(NCc4ccncc4)nccc3[nH]2)c1F`, the inhibition in experiment [2] is 39%.
Regarding `CCCCCCc1c(-c2ccccc2)nc2ccccc2c1C(=O)NC(CC)c1ccccc1` (configuration not stated), the affinity at Neuromedin-K receptor [1], expressed as Ki, was 50.1 nM.
With `CCC(NC(=O)c1c(-c2ccccc2)c(-c2ccccc2)nc2ccccc12)c1ccccc1` (configuration not stated), on Neuromedin-K receptor [1], affinity was put at a Ki of 50.1 nM.
Regarding `CCOC(=O)c1nn(C)c2c1CN(C(=O)c1cc(-c3ccccc3)nc3ccccc13)CC2`, the inhibition in experiment [2] was 8%.
On to `Nc1c(-c2ccccc2)nc2ccccc2c1C(=O)NC(c1ccccc1)C1CC1` (configuration not stated), for which affinity on Neuromedin-K receptor [1] was put at a Ki of 5.01 nM. This counts as single-digit nanomolar.
On the same count and under the same terms, as for `COC(=O)CC(NC(=O)c1cc(-c2ccccc2)nc2ccccc12)c1ccccc1` (configuration not stated), the figure is 1000 nM.
`CCCCc1c(-c2ccccc2)nc2ccccc2c1C(=O)NC(CC)c1ccccc1` (configuration not stated) showed a Ki on Neuromedin-K receptor [1] of 15.8 nM. This Ki lies about 63-fold lower than the previous one.
As for `CC(NC(=O)c1cc(-c2ccccc2)nc2ccccc12)c1ccccc1` (configuration not stated), the inhibition in experiment [2] worked out at 61%. For the same molecule, the figures for the IC50 at Neuromedin-K receptor [3], against Neuromedin-K receptor [1] and at Neuromedin-K receptor [4] were 9900 nM, 33.5 nM and 2200 nM, respectively. This molecule also had a Ki on Neuromedin-K receptor [1] of 251 nM.
Take `Cc1cccc(-c2nc3c(NCc4ccccc4)nccc3[nH]2)c1`: in experiment [2], the inhibition was 40%.
On to `CCC(NC(=O)c1c(N)c(-c2cccc(F)c2)nc2ccccc12)c1ccccc1` (configuration not stated), for which, on Neuromedin-K receptor [1], the Ki is 3.98 nM. This counts as single-digit nanomolar.
Consider `Cc1nc(-c2ccncc2)n2c1CN(C(=O)C1Cc3ccccc3O1)CC2` (configuration not stated), for which the inhibition in experiment [2] came out at 6%.
`CCCCCCCC(NC(=O)c1cc(-c2ccccc2)nc2ccccc12)c1ccccc1` (configuration not stated) gave a Ki on Neuromedin-K receptor [1] of 5010 nM.
`CCCC(NC(=O)c1cc(-c2ccccc2)nc2ccccc12)c1ccccc1` (configuration not stated) showed a Ki at Neuromedin-K receptor [1] of 50.1 nM. This Ki lies about 100-fold lower than the previous one.
In turn, `O=C(NC(CO)c1ccccc1)c1cc(-c2ccccc2)nc2ccccc12` (configuration not stated) had an inhibition constant (Ki) at Neuromedin-K receptor [1] of 200 nM.
`Nc1c(-c2ccccc2)nc2ccccc2c1C(=O)NC(c1cccc(F)c1)C1CC1` (configuration not stated): on Neuromedin-K receptor [1], the Ki is 3.16 nM.
Take `Cc1ccc(CNC(=O)c2cc(-c3ccc(C)cc3C)nc3ccccc23)cc1`: the inhibition in experiment [2] stood at 9%.
